CYP2C9 inhib: inhibitors of human CYP2C9; AID 777; inhibition, % at 5 µM; P11712; CYP2C9 Supersomes, luciferin-H conversion, luminescence; 20% of 96,000 active;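 active = blocking of liver enzyme CYP2C9 beyond about 50% at 5 µM, limit read from the data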
CYP2C19 activ: cytochrome P450 2C19 (human) activation; AID 1025; recombinant CYP2C19, luciferin-H EGE luminescence; hits give high values; 0 = fully inhibited enzyme, 1 = untreated enzyme; activation factor at 5 µM; 96,000 tested, under 10 active; P33261;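 active = activation factor of at least 2 at 5 µM in the primary screen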;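 also: 0 = wells with 2.5 mM tranylcypromine and 1 = vehicle-only wells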
CYP2C19 inhib: human CYP2C19 inhibition | inhibition, % at 5 µM | AID 778 | 21% of 96,000 active | CYP2C19 Supersomes, luciferin-H EGE luminescence, 30 min;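 active = CYP2C19 inhibition above a set limit at 5 µM in the primary screen, cut at about 50% in these data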;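 also: plate controls were negative control wells for no effect and 2.5 mM tranylcypromine positive control for full effect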
CYP2C9 act: increases human cytochrome P450 2C9 activity | P11712 | recombinant CYP2C9, luciferin-H conversion, luminescence; hits give high values; factor 1 = untreated enzyme, 0 = blocked | activation factor at 5 µM | 1.4% of 96,000 active;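 active = activation factor of 2 or more for CYP2C9 at a 5 µM dose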;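 also: 0 = sulfaphenazole-blocked wells and 1 = vehicle-only wells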
HIV Rev-RRE inh: inhibitors of HIV-1 Rev-RRE RNA interaction; P05866; Rev peptide-RRE RNA binding, FRET; inhibition, % at 8 µM; 0.79% of 97,000 active; AID 704;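 active = inhibition above the screen-wide mean plus 3 SD, cut at about 35% in these data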;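 also: 0% = median DMSO wells and 100% = median Neomycin B control wells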
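Test system: labelled RRE RNA duplex and labelled Rev peptide. Times: 5 min compound–RNA preincubation, then 15 min with peptide, 25 °C. Doses: single-dose 8 µM. Measured by: FRET, excitation 480 nm, emission 540 nm donor and 671 nm acceptor. Measure: % inhibition of FRET ratio versus controls.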
Cav32 inh: inhibitors of human Cav3.2 T-type calcium channel; O95180; Cav3.2-expressing cells, Fluo-4 calcium fluorescence FDSS; hits give low values; 4% of 100,000 active; B-score at 10 µM;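 active = single-dose well whose peak fluorescence ratio is a statistical outlier from its plate by either plate-standardised score or position-corrected B-score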
The depositor's hits bear a star; . = no result shown. A selection: hits, their analogues and other compounds. The true share with any hit is near 27%.

SMILES	CYP2C9 inhib	CYP2C19 activ	CYP2C19 inhib	CYP2C9 act	HIV Rev-RRE inh	Cav32 inh
COCCn1c(SCC(=O)Nc2ccc3c(c2)OCCO3)nnc1-c1c[nH]c2ccccc12	58*	0.7	32	0.4	6	-0.066
CC(O)[C@@H](C(=O)N1CCNCC1)n1cc(CCCCN)nn1 (stereo not given in full)	.	.	.	.	.	0.064
O=C(N/N=C/C=C/c1ccco1)C(O)c1ccccc1 (stereo not given)	.	.	.	.	1	0.1
CC(C)C1CCC(C(=O)N[C@H](Cc2ccccc2)C(=O)O)CC1 (stereo not given in full)	.	.	.	.	.	-0.66
O=C(OCc1nnc(-c2ccccc2)o1)c1ccc2c(c1)OCO2	81*	0.3	65*	0.2	9	-0.62
O=c1cc(CN2CCN(c3ccccc3F)CC2)c2cc3c(cc2o1)CCCC3	19	0.8	16	0.8	12	0.22
COc1ccccc1Cc1noc(-c2cc(Cl)ccc2OC)n1	-134	0.5	48	2.3*	15	-0.25
CS(=O)(=O)N(CC(=O)N1CCN(c2cccc(Cl)c2)CC1)C1CCCCC1	32	0.7	27	0.7	8	-0.2
CCN(CCCNC(=O)C1CCN(S(=O)(=O)c2c(C)[nH]c(=O)[nH]c2=O)CC1)c1cccc(C)c1	50	0.5	54*	0.5	-1	0.36
O=[N+]([O-])c1nn(-c2ccc3c(c2)OCCO3)n(O)c1=NCCCO	13	1	2	0.9	6	0.027
CC1(C)CC(=O)C2=C(C1)Oc1ncn(Cc3ccco3)c(=N)c1C2c1ccccc1 (stereo not given)	17	1	2	0.8	16	2.1
O=C(c1cccs1)N1CCc2c([nH]c3ccccc23)C1c1ccc(Cl)cc1 (stereo not given)	51*	0.8	23	0.5	9	-2.6
CC1(C)CC(=O)c2cnc(NCc3ccco3)nc2C1	13	0.8	21	0.9	.	0.23
Cc1nn(Cc2ccc(Cl)cc2Cl)c(C)c1NC(=O)NC12CC3CC(CC(C3)C1)C2	18	1	1	0.8	0	-4.2*
CC(=O)c1ccc(OCCCN2CCCCC2)cc1	69*	0.3	66*	0.3	4	0.19
N#Cc1ccccc1CSc1nc(O)cc(=O)[nH]1	-10	1	0	1.1	7	0.64
c1ccc(-c2ccc(-c3nc(-c4ccncc4)no3)cc2)cc1	72*	0.2	80*	0.3	.	-0.75
CC(Cc1cccs1)NC(=O)Nc1ccccc1 (stereo not given)	57*	0.1	89*	0.4	10	0.42
CCN(c1ccc(NC(=O)CN2C(=O)NC3(CCOc4ccccc43)C2=O)cc1)C(C)C (stereo not given)	59*	0.7	27	0.4	-1	-2.3
Cc1cccc(NC(=O)C2CCCC2)c1	.	.	.	.	4	0.37
COC(=O)c1ccccc1NC(=O)CNC(=O)c1ccco1	31	0.7	33	0.7	2	-0.33
CSC1=C(C#N)C2(CCCC2)C(C#N)=C(N)N1	63*	0.2	77*	0.4	11	.
CCc1nc(SCC(=O)Nc2sc(C)c(C)c2C(=O)OC)c2ccccc2n1	54*	0.9	14	0.5	1	-0.19
Cc1ccc2[nH]c3c(NCCN4CCOCC4)ncnc3c2c1	4	0.9	9	1	.	0.85
CCOc1ccc(NS(=O)(=O)c2ccc3[nH]cc(C(=O)NCCOC)c(=O)c3c2)cc1	.	.	.	.	1	.
SMILES	CYP2C9 inhib	CYP2C19 activ	CYP2C19 inhib	CYP2C9 act	HIV Rev-RRE inh	Cav32 inh
Cc1cccc(CSC2=NCCN2C(=O)c2ccco2)c1	-2	0.6	42	1	7	-0.67
O=C(c1ccco1)N1CCN(C(=O)c2oc(=O)c3ccccc3c2-c2ccccc2)CC1	60*	0.5	49	0.4	8	1.7
CCc1nnc(NC(=O)c2nc3nc(C)cc(C)n3n2)s1	-6	1.1	-10	1.1	10	.
COc1ccc(C(=O)CSc2nnc(-c3ccccc3)o2)cc1	-33	0.9	10	1.3	2	-0.22
CN(Cc1c(F)cccc1Cl)c1nnnn1-c1ccccc1	35	0	100*	0.7	2	-2.2
CCC(=O)Oc1ccc(C(=O)Nc2ccc3c(c2)C(=O)N(C2CCCCC2)C3=O)cc1	58*	0.8	24	0.4	11	-1.3
Cc1c(Cl)c(C(=O)Nc2nc3ccccc3n2CCN2CCCCC2)nn1C	5	0.8	22	0.9	9	.
Cc1ccccc1CN(c1ccc(C(=O)Nc2ccccc2C(=O)NCc2ccco2)cc1)S(C)(=O)=O	83*	0	99*	0.2	4	-2
CCOc1ccc(N(CC(=O)NCC2CCCO2)S(=O)(=O)c2ccc(SC)cc2)cc1 (stereo not given)	44	0.3	68*	0.6	12	0.075
COc1ccc(OC)c(NC(=O)CSc2nnc(CNc3ccc(F)cc3)o2)c1	1	0.4	56*	1	5	-0.31
Cc1ccccc1N(CC(=O)NCCSCc1ccco1)S(C)(=O)=O	68*	0.3	74*	0.3	2	1.4
O=C(Nc1nc2ccccc2[nH]1)c1ccccc1	18	0.6	42	0.8	8	0.63
COc1ccc2[nH]c3nc(SC(C)C)nnc3c2c1	24	0.9	8	0.8	1	.
c1ccc(Cn2c(NCc3ccco3)nc3ccccc32)cc1	81*	0.2	83*	0.2	5	-1.9
COC(=O)c1cc(-c2c(C)oc3cc(OC(C)C)ccc3c2=O)c(C)o1	67*	0.4	60*	0.3	.	0.16
S=C(NCc1ccc2[nH]c3c(c2c1)CCCC3)Nc1ccccc1	.	.	.	.	.	-3.7
COc1cc2c(cc1OC)C(=O)Cc1ccc3c(c1CN(C)CC2)OCO3	.	.	.	.	.	1.1
CCOc1ccc(C(C)NC(=O)CCC(=O)O)cc1 (stereo not given)	8	1	2	0.9	.	0.65
CC1Cc2ccccc2N1C(=O)CSc1nnc(CNc2ccccc2)o1 (stereo not given)	-3	1	0	1	6	0.85
Cn1ncc2c(NCc3ccccc3)ncnc21	3	0.8	17	1	6	0.79
O=C1c2ccccc2S(=O)(=O)N1Cc1cc(=O)n2ccsc2n1	5	0.9	6	0.9	-1	-0.34

Assay outcomes deposited in PubChem by several laboratories.
